Assay type in all cases: functional
The subject of test [1] is Staphylococcus aureus. Nature of the test: Antibacterial activity against Micrococcus pyogenes clinical isolate after 18 hrs by microdilution assay. A digest of the protocol:
(§1)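 Broth microdilution in Mueller Hinton broth, inoculum 5 × 10^5–10^6 cfu/mL final, compounds dissolved in DMSO (at most 1% in the solution), 37 °C for 18 h aerobically. Blank controls received DMSO alone; magnolol served as positive control.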

In test [2] the test system is Staphylococcus epidermidis. Nature of the test: Antibacterial activity against Staphylococcus epidermidis ATCC 12228 after 18 hrs by microdilution assay. The following applies: ATCC 12228, 18 h. A digest of the protocol:
as §1

Test [3] concerns Staphylococcus aureus. Nature of the test: Antibacterial activity against Staphylococcus aureus ATCC 25923 after 18 hrs by microdilution assay. The following applies: ATCC 25923, 18 h. A digest of the protocol:
as §1

The test system of a further test is Micrococcus luteus. Nature of the test: Antibacterial activity against Micrococcus luteus ATCC 9341 after 18 hrs by microdilution assay. The following applies: ATCC 9341, 18 h. A digest of the protocol:
as §1
(In general: Broth dilution looks for growth in wells or tubes with falling amounts of substance.)

The next test concerns Bacillus cereus. Nature of the test: Antibacterial activity against Bacillus cereus clinical isolate after 18 hrs by microdilution assay. In a few lines:
as §1

The test system of another test is Shigella flexneri. Description: Antibacterial activity against Shigella flexneri ATCC 12022 after 18 hrs by microdilution assay. To be noted: ATCC 12022, 18 h. In a few lines:
as §1

A further test concerns Serratia marcescens. Description: Antibacterial activity against Serratia marcescens ATCC 25419 after 18 hrs by microdilution assay. To be noted: ATCC 25419, 18 h. A digest of the protocol:
as §1

For another test, the system named is Escherichia coli. Nature of the test: Antibacterial activity against Escherichia coli ATCC 25922 after 18 hrs by microdilution assay. The following applies: ATCC 25922, 18 h. In a few lines:
as §1

The subject of the next test is Bacillus subtilis. Nature of the test: Antibacterial activity against Bacillus subtilis ATCC 6633 after 18 hrs by microdilution assay. The following applies: ATCC 6633, 18 h. A digest of the protocol:
as §1

The subject of another test is Pseudomonas aeruginosa. Nature of the test: Antibacterial activity against Pseudomonas aeruginosa ATCC 14502 after 18 hrs by microdilution assay. To be noted: ATCC 14502, 18 h. A digest of the protocol: as §1
For the next test, the system named is Alcaligenes faecalis. Description: Antibacterial activity against Alcaligenes faecalis ATCC 8750 after 18 hrs by microdilution assay. The following applies: ATCC 8750, 18 h. In a few lines: as §1

Values after ≈ are worked out from the molar mass of the structure shown.

`CC1=CC[C@H]2C(C)(C)C(=O)CC[C@]2(C)[C@H]1CC/C=C(\C)CC/C=C(\C)CC[C@@H](O)C(C)(C)O` [LAMESTICUMIN F]: the MIC (in general, the least concentration at which growth counts as inhibited) against Staphylococcus aureus [1] was over 50 µg/mL; in test [2], over 50 µg/mL; against Staphylococcus aureus [3], over 50 µg/mL; with Micrococcus luteus it was over 50 µg/mL; in the test with Bacillus cereus, 3.12 µg/mL (≈ 6.8 µM); with Shigella flexneri, over 50 µg/mL. Further, the MIC was over 50 µg/mL in the test with Serratia marcescens; over 50 µg/mL in the test with Escherichia coli; 12.5 µg/mL (≈ 27.2 µM) with Bacillus subtilis; over 50 µg/mL in the test on Pseudomonas aeruginosa; over 50 µg/mL against Alcaligenes faecalis.
`C=C(C)[C@@H]1CC=C(C)[C@H](CC[C@H]2C(=C)CC[C@@H](C(C)(C)O)[C@]2(C)CCC(=O)OCC)[C@@]1(C)CCC(=O)O`: the MIC with Staphylococcus aureus [1] was 50 µg/mL (≈ 96.8 µM); in [2], 12.5 µg/mL (≈ 24.2 µM); in the test on Staphylococcus aureus [3], over 50 µg/mL; against Micrococcus luteus it was over 50 µg/mL; in the test on Bacillus cereus, 3.12 µg/mL (≈ 6.04 µM); against Shigella flexneri it was over 50 µg/mL. The MIC is over 50 µg/mL in the test with Serratia marcescens; over 50 µg/mL in the test with Escherichia coli; 12.5 µg/mL (≈ 24.2 µM) in the test with Bacillus subtilis; over 50 µg/mL in the test on Pseudomonas aeruginosa; over 50 µg/mL against Alcaligenes faecalis.
With `C=C1CC[C@H]2C(C)(C)C(=O)CC[C@]2(C)[C@H]1CCC1=C(C)[C@H](O)C[C@H]2C(C)(C)C(=O)CC[C@]12C` [LAMESTICUMIN D], the MIC was over 50 µg/mL with Staphylococcus aureus [1]; over 50 µg/mL in [2]; over 50 µg/mL in the test with Staphylococcus aureus [3]; over 50 µg/mL in the test on Micrococcus luteus; 3.12 µg/mL (≈ 6.86 µM) with Bacillus cereus; over 50 µg/mL against Shigella flexneri. In addition, the MIC with Serratia marcescens was over 50 µg/mL; with Escherichia coli, over 50 µg/mL; against Bacillus subtilis it was 6.25 µg/mL (≈ 13.7 µM); in the test on Pseudomonas aeruginosa, over 50 µg/mL; with Alcaligenes faecalis, over 50 µg/mL.
Turning to `C=C1CC[C@H]2C(C)(C)[C@@H](O)CC[C@]2(C)[C@H]1CCC1=C(C)C(=O)C[C@H]2C(C)(C)C(=O)CC[C@]12C` [LAMESTICUMIN C], the MIC against Staphylococcus aureus [1] was 3.12 µg/mL (≈ 6.86 µM); in test [2], 12.5 µg/mL (≈ 27.5 µM); in the test with Staphylococcus aureus [3], 6.25 µg/mL (≈ 13.7 µM); against Micrococcus luteus, 6.25 µg/mL (≈ 13.7 µM); with Bacillus cereus, 3.12 µg/mL (≈ 6.86 µM); with Shigella flexneri it was over 50 µg/mL. Besides, the MIC in the test on Serratia marcescens was over 50 µg/mL; against Escherichia coli, over 50 µg/mL; against Bacillus subtilis it was 3.12 µg/mL (≈ 6.86 µM); with Pseudomonas aeruginosa, over 50 µg/mL; in the test with Alcaligenes faecalis, over 50 µg/mL.
As for `C=C(C)[C@@H]1CC=C(C)[C@H](CC[C@H]2C(=C)CC[C@@H](C(C)(C)O)[C@]2(C)CCC(=O)OC)[C@@]1(C)CCC(=O)O` [LAMESTICUMIN A], the MIC is 3.12 µg/mL (≈ 6.21 µM) against Staphylococcus aureus [1]; 12.5 µg/mL (≈ 24.9 µM) in [2]; 6.25 µg/mL (≈ 12.4 µM) against Staphylococcus aureus [3]; 6.25 µg/mL (≈ 12.4 µM) against Micrococcus luteus; 3.12 µg/mL (≈ 6.21 µM) against Bacillus cereus; over 50 µg/mL in the test with Shigella flexneri. Besides, the MIC with Serratia marcescens is over 50 µg/mL; against Escherichia coli, over 50 µg/mL; with Bacillus subtilis, 3.12 µg/mL (≈ 6.21 µM); against Pseudomonas aeruginosa it was over 50 µg/mL; in the test on Alcaligenes faecalis, over 50 µg/mL.
Turning to `C=C1CC[C@H]2C(C)(C)[C@@H](O)CC[C@]2(C)[C@H]1CC[C@H]1C(C)=CC[C@@H](C(C)(C)O)[C@]1(C)CCC(=O)OC` [LAMESTICUMIN B], the MIC in the test on Staphylococcus aureus [1] was 3.12 µg/mL (≈ 6.38 µM); in test [2] it was 12.5 µg/mL (≈ 25.6 µM); in the test on Staphylococcus aureus [3], 6.25 µg/mL (≈ 12.8 µM); against Micrococcus luteus it was 3.12 µg/mL (≈ 6.38 µM); in the test on Bacillus cereus, 3.12 µg/mL (≈ 6.38 µM); with Shigella flexneri, over 50 µg/mL. In addition, the MIC was over 50 µg/mL with Serratia marcescens; over 50 µg/mL in the test on Escherichia coli; 3.12 µg/mL (≈ 6.38 µM) in the test with Bacillus subtilis; over 50 µg/mL against Pseudomonas aeruginosa; over 50 µg/mL in the test on Alcaligenes faecalis.
For `C=CCc1ccc(O)c(-c2cc(CC=C)ccc2O)c1` [MAGNOLOL], the MIC was 25 µg/mL (≈ 93.9 µM) against Staphylococcus aureus [1]; 12.5 µg/mL (≈ 46.9 µM) in test [2]; 25 µg/mL (≈ 93.9 µM) against Staphylococcus aureus [3]; 12.5 µg/mL (≈ 46.9 µM) in the test with Micrococcus luteus; 12.5 µg/mL (≈ 46.9 µM) in the test with Bacillus cereus; over 50 µg/mL in the test on Shigella flexneri. The MIC was over 50 µg/mL against Serratia marcescens; over 50 µg/mL against Escherichia coli; 12.5 µg/mL (≈ 46.9 µM) against Bacillus subtilis; over 50 µg/mL with Pseudomonas aeruginosa; over 50 µg/mL against Alcaligenes faecalis.
On to `C=C(C)[C@@H]1CC=C(C)[C@H](CC[C@H]2C(=C)CC[C@H]3C(C)(C)[C@@H](O)CC[C@]23C)[C@@]1(C)CCC(=O)OCC` [ETHYL LANSIOLATE], for which the MIC against Staphylococcus aureus [1] was 3.12 µg/mL (≈ 6.44 µM); in test [2], 12.5 µg/mL (≈ 25.8 µM); against Staphylococcus aureus [3] it was 6.25 µg/mL (≈ 12.9 µM); in the test on Micrococcus luteus, 6.25 µg/mL (≈ 12.9 µM); in the test on Bacillus cereus, 3.12 µg/mL (≈ 6.44 µM); against Shigella flexneri it was over 50 µg/mL. For the same compound, the MIC with Serratia marcescens was over 50 µg/mL; in the test on Escherichia coli it was over 50 µg/mL; in the test on Bacillus subtilis it was 3.12 µg/mL (≈ 6.44 µM); against Pseudomonas aeruginosa, over 50 µg/mL; with Alcaligenes faecalis it was over 50 µg/mL.
As to `C=C1CC[C@H]2C(C)(C)C(=O)CC[C@]2(C)[C@H]1CCC1=C(C)[C@H](O)C[C@@H](C(=C)C)[C@]1(C)CCC(=O)OC` [LAMESTICUMIN E], the MIC against Staphylococcus aureus [1] was 6.25 µg/mL (≈ 12.9 µM); in test [2], over 50 µg/mL; against Staphylococcus aureus [3], over 50 µg/mL; against Micrococcus luteus it was over 50 µg/mL; with Bacillus cereus, 3.12 µg/mL (≈ 6.44 µM); in the test with Shigella flexneri, over 50 µg/mL. In addition, the MIC in the test on Serratia marcescens was over 50 µg/mL; with Escherichia coli it was over 50 µg/mL; in the test on Bacillus subtilis it was 12.5 µg/mL (≈ 25.8 µM); against Pseudomonas aeruginosa, over 50 µg/mL; against Alcaligenes faecalis, over 50 µg/mL.
In the case of `C=C(C)[C@@H]1CCC(=C)[C@H](CC[C@H]2C(C)=CC[C@@H](C(=C)C)[C@]2(C)CCC(=O)O)[C@@]1(C)CCC(=O)OCC`, the MIC against Staphylococcus aureus [1] is 12.5 µg/mL (≈ 25.1 µM); in test [2], 12.5 µg/mL (≈ 25.1 µM); against Staphylococcus aureus [3], 50 µg/mL (≈ 100 µM); in the test on Micrococcus luteus, over 50 µg/mL; in the test with Bacillus cereus, 3.12 µg/mL (≈ 6.26 µM); in the test on Shigella flexneri, over 50 µg/mL. For the same compound, the MIC with Serratia marcescens was over 50 µg/mL; against Escherichia coli, over 50 µg/mL; in the test on Bacillus subtilis it was 12.5 µg/mL (≈ 25.1 µM); against Pseudomonas aeruginosa, over 50 µg/mL; with Alcaligenes faecalis, over 50 µg/mL.
